Measurements published in publication PMC4517987 (Bioorganic & medicinal chemistry, 2015).
Counter-ions that a name gives are not always drawn.

Legend:
[1] = tested on: intraerythrocytic P. falciparum 3D7; conditions: cited from earlier work
[2] = tested on: HepG2 cells; assay: Cytotoxicity against HepG2 cells, lactate dehydrogenase; format: cell-based, human; conditions: GI50 mammalian cell (HepG2)/IC50 P. falciparum (3D7)
[3] = tested on: intraerythrocytic P. falciparum parasites; assay: Flow cytometric analysis of nuclear content and parasitemia; format: cell-based, Plasmodium falciparum; conditions: 1 × IC90, continuous treatment for 96 h
Outline: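 Intraerythrocytic parasites (2% parasitemia, 2% hematocrit) treated in duplicate, with untreated (DMSO) controls. Samples taken at 24, 48, 72 and 96 h. Nuclear content (1 N rings/early trophozoites, 2 N trophozoites, >2 N schizonts) and parasitemia measured from SYBR Green I fluorescence by flow cytometry in the FITC channel (488 nm excitation; 502 nm long-pass and 530 nm band-pass emission).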

[4] = tested on: HepG2 cells; conditions: HepG2 vs P. falciparum; cited from earlier work
[5] = tested on: β-hematin formation; assay: NP-40 mediated β-hematin formation assay; format: biochemical
[6] = tested on: late (>90% stage IV/V) gametocytes of P. falciparum (NF54-Mal8p1.16-GFP-Luc); assay: Gametocytocidal luciferase reporter assay, late gametocytes; format: cell-based, Plasmodium falciparum; conditions: 5 µM, 48 h, inhibition of luciferase readout
Outline: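 Gametocytes induced from synchronized asexual cultures in the NF54-Mal8p1.16-GFP-Luc line: glucose-free medium under hypoxia, with daily changes, and 50 mM N-acetyl glucosamine on days 1–4 to remove asexual forms. Assays set up on day 10 in triplicate at 2% gametocytemia and 2% hematocrit, 48 h, 37 °C, hypoxic. Luciferin added to lysates at room temperature and luminescence read with 10 s integration; % inhibition derived.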

[7] = tested on: Plasmodium yoelii; conditions: murine model of Plasmodium yoelii; ref unpublished observations; cited from earlier work

Q: Which “P. falciparum IC50 (previously reported analogues)” value [1] does the source give for `CCCNC(=O)NCCCNCCCCCCNCCCNC(=O)NCCC` [Compound 53] here?
A: inactive

Q: For `S=C(NCCCNCCCCCNCCCNC(=S)NCC(c1ccccc1)c1ccccc1)NCC(c1ccccc1)c1ccccc1` [Compound 10, 1,13-Bis-{3-[1-(2′,2′-diphenylethyl)thiourea]}-4,10-diazatridecane dihydrochloride], which “Selectivity index (SI)” value [2] is on record?
A: > 1000

Q: For `O=C(NCCCNCCCCCNCCCNC(=O)NCC(c1ccccc1)c1ccccc1)NCC(c1ccccc1)c1ccccc1` [Compound 15, 1,13-Bis-{3-[1-(2′,2′-diphenylethyl)urea]}-4,10-diazat-ridecane dihydrochloride], which “Time to complete cessation of parasite proliferation” value [3] is on record?
A: ≤ 24 h

Q: For `O=C(NCCCNCCCCCCCNCCCNC(=O)NC(c1ccccc1)c1ccccc1)NC(c1ccccc1)c1ccccc1` [Compound 29], which “Selectivity (SI) compared to HepG2 cells (previously reported analogues)” value [4] is on record?
A: > 1000

Q: With `O=C(NCCCNCCCCCNCCCNC(=O)NCc1ccccc1)NCc1ccccc1` [Compound 13, 1,13-Bis-{3-[1-(benzyl)urea]}-4,10-diazatridecane dihydrochloride] as the molecule, how does the “β-hematin formation inhibition, concentration without activity” value ([5]; no activity even at 1 mM) read?
A: > 1 mM

Q: With `S=C(NCCCNCCCCCNCCCNC(=S)NC(c1ccccc1)c1ccccc1)NC(c1ccccc1)c1ccccc1` [Compound 9, 1,13-Bis-{3-[1-(1’,1’-diphenylmethyl)thiourea]}-4,10-diazatridecane dihydrochloride] as the molecule, how does the “Gametocytocidal activity, late-stage gametocytes” value [6] read?
A: fully inhibitory

Q: For `CCNC(=O)NCCCNCCCCCCNCCCNC(=O)NCC` [Compound 54], which “P. falciparum IC50 (previously reported analogues)” value [1] is on record?
A: inactive

Q: For `C(CCCNCCCNCC1CCCCCC1)CCCNCCCNCC1CCCCCC1` [Compound 5], which “Reduction of parasitemia and extension of life span” value [7] is on record?
A: as effective as pyrimethamine at reducing parasitemia and extending life span

Q: With `S=C(NCCCNCCCCCNCCCNC(=S)NCCC(c1ccccc1)c1ccccc1)NCCC(c1ccccc1)c1ccccc1` [Compound 11, 1,13-Bis-{3-[1-(3′,3′-diphenylpropyl)thiourea]}-4,10-diazatridecane dihydrochloride] as the molecule, how does the “Gametocytocidal activity, late-stage gametocytes” value [6] read?
A: fully inhibitory

Q: What does the source list for `O=C(NCCCNCCCCCNCCCNC(=O)NCCC(c1ccccc1)c1ccccc1)NCCC(c1ccccc1)c1ccccc1` [Compound 16, 1,13-Bis-{3-[1-(3′,3′-diphenylpropyl)urea]}-4,10-diazatridecane dihydrochloride]?
A: Time to complete cessation of parasite proliferation [3]: ≤ 24 h; IC50 ([5]; read-out: β-hematin formation inhibition IC50, NP-40 mediated, n = 3): > 400 µM

Q: For `S=C(NCCCNCCCCCCNCCCNC(=S)NCc1ccccc1)NCc1ccccc1` [Compound 28], which “Selectivity (SI) compared to HepG2 cells (previously reported analogues)” value [4] is on record?
A: > 1000
